From ChEMBL document CHEMBL1145544, “Probing distal regions of the A2B adenosine receptor by quantitative structure-activity relationship modeling of known and novel agonists” (J Med Chem, 2008)

What was measured:
Adenosine receptor A2b = target: T1, Adenosine receptor A2b (Homo sapiens, UniProt P29275); assay: Agonist activity at human adenosine A2B receptor expressed in CHO cells assessed as stimulation of adenylate cyclase; type: functional, cell-based
T1 sequence (P29275 whole entry): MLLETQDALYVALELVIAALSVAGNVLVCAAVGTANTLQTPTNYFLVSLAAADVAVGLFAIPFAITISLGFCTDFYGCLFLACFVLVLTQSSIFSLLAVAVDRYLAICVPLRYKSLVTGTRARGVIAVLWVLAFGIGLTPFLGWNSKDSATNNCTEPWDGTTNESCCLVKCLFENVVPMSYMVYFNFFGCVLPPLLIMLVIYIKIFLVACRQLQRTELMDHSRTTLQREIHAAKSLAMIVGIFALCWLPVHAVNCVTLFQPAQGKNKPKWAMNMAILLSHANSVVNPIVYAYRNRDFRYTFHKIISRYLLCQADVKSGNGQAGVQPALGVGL
How it was run: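 Stably transfected CHO cells; cAMP accumulation quantified by enzyme immunoassay kit per manufacturer's manual; EC50 derived.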

[1] = target: T2, Adenosine receptor A2b (Homo sapiens) (UniProt P29275); assay: Agonist activity human adenosine A2B receptor expressed in CHO cells assessed as stimulation of adenylate cyclase relative to NECA; type: functional, cell-based
T2 sequence (whole entry): T1 sequence (P29275 whole entry)
How it was run: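 Stably transfected CHO cells; cAMP accumulation by enzyme immunoassay kit. Relative potency computed as pEC50(compound) minus pEC50(NECA) determined in the same publication.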

Adenosine receptor A2a [2] = target: T3, Adenosine receptor A2a (Homo sapiens, UniProt P29274); assay: Displacement of [3H]CGS-21680 from human adenosine A2A receptor expressed in HEK293 cells; type: cell-based
T3 sequence (P29274 whole entry): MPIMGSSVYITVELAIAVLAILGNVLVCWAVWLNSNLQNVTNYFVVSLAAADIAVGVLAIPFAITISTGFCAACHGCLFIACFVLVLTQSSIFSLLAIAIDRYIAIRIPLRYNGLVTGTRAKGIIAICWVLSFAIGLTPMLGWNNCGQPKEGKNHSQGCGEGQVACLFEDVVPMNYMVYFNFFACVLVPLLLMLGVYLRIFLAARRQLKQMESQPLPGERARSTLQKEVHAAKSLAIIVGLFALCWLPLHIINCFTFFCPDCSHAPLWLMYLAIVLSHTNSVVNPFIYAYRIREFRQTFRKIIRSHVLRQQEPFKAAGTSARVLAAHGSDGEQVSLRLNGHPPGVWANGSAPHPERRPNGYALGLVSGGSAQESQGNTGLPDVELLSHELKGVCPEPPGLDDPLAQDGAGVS

Adenosine receptor A1 = target: T4, Adenosine receptor A1 (Homo sapiens, UniProt P30542); assay: Displacement of [3H]CCPA from human adenosine A1 receptor expressed in CHO cells; type: cell-based
T4 sequence (P30542 whole entry): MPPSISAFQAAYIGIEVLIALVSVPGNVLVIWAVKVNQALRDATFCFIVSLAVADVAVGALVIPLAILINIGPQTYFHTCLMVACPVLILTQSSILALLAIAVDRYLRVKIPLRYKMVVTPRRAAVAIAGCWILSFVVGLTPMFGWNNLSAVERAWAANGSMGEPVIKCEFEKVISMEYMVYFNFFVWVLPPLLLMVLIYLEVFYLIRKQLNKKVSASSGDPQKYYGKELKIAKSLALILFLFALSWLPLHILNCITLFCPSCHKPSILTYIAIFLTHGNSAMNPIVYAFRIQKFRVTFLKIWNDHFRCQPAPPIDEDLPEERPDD

[3] = target: T5, Adenosine receptor A1 (Homo sapiens) (UniProt P30542); assay: Displacement of [3H]CCPA from human adenosine A1 receptor expressed in CHO cells at 10 uM; type: cell-based
T5 sequence (whole entry): T4 sequence (P30542 whole entry)
How it was run: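 CHO membranes expressing receptor; [3H]CCPA final 1.0 nM, Tris-HCl 50 mM pH 7.4 with 10 mM MgCl2, 1 h at 25 °C; nonspecific with 10 μM NECA; filtration and scintillation counting; percent displacement at single 10 μM test concentration.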

Adenosine receptor A2a [4] = target: T3, Adenosine receptor A2a; assay: Displacement of [3H]CGS-21680 from human adenosine A2A receptor expressed in HEK293 cells at 10 uM; type: cell-based
How it was run: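 HEK293 membranes expressing receptor; [3H]CGS21680 final 10 nM in 50 mM Tris-HCl pH 7.4, 10 mM MgCl2, 1 h at 25 °C; nonspecific defined by 10 μM NECA; filtration, scintillation counting; percent displacement recorded at single 10 μM concentration.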

Activity [1] | Structure (SMILES) | also measured
-1.23 | O=S(=O)(O)c1ccc(Nc2ncnc3c2ncn3[C@@H]2O[C@H](CO)[C@@H](O)[C@H]2O)cc1 | 
1.01 | CCNC(=O)[C@H]1O[C@@H](n2cnc3c(Nc4ccc(OCC(=O)Nc5ccc(F)cc5)cc4)ncnc32)[C@H](O)[C@@H]1O | 
0.64 | CCNC(=O)[C@H]1O[C@@H](n2cnc3c(Nc4ccc(OCC(=O)Nc5ccc6c(c5)OCO6)cc4)ncnc32)[C@H](O)[C@@H]1O | 
-0.449 | CCNC(=O)[C@H]1O[C@@H](n2cnc3c(NNC(=O)c4ccsc4)nc(Cl)nc32)[C@H](O)[C@@H]1O | 
-0.363 | CCNC(=O)[C@H]1O[C@@H](n2cnc3c(NNC(=O)c4ccc(Br)o4)ncnc32)[C@H](O)[C@@H]1O | 
-0.951 | COc1ccc2[nH]cc(CCOc3nc(N)c4ncn([C@@H]5O[C@H](CO)[C@@H](O)[C@H]5O)c4n3)c2c1 | 

Further lines, the compound ahead of its results:

Structure (SMILES) | Activity [1] | also measured
NNc1nc(OCCc2c[nH]c3cc(Br)ccc23)nc2c1ncn2[C@@H]1O[C@H](CO)[C@@H](O)[C@H]1O | -0.0944 | EC50 (Adenosine receptor A2b): 174 nM; Ki (Adenosine receptor A2a [2]): 2050 nM; Ki (Adenosine receptor A1): 350 nM
O=C(COc1ccc(Nc2nc(OCCc3c[nH]c4cc(Br)ccc34)nc3c2ncn3[C@@H]2O[C@H](CO)[C@@H](O)[C@H]2O)cc1)Nc1ccccc1 | -0.0092 | EC50 (Adenosine receptor A2b): 143 nM; Ki (Adenosine receptor A2a [2]): 1150 nM; Ki (Adenosine receptor A1): 370 nM
O=C(NNc1nc(OCCc2c[nH]c3cc(Br)ccc23)nc2c1ncn2[C@@H]1O[C@H](CO)[C@@H](O)[C@H]1O)c1ccco1 | -0.315 | EC50 (Adenosine receptor A2b): 289 nM; Activity [3]: 29%; Activity (Adenosine receptor A2a [4]): 40%
OC[C@H]1O[C@@H](n2cnc3c(NCc4ccccc4)ncnc32)[C@H](O)[C@@H]1O | -1.49 | 
CCNc1nc(C#C[C@H](O)c2ccccc2)nc2c1ncn2[C@@H]1O[C@H](CO)[C@@H](O)[C@H]1O | -0.579 | 
CCNC(=O)[C@H]1O[C@@H](n2cnc3c(Nc4ccc(OCC(=O)NC5CCCCC5)cc4)ncnc32)[C@H](O)[C@@H]1O | -0.308 | 
CCNC(=O)[C@H]1O[C@@H](n2cnc3c(N)nc(C#C[C@H](O)c4ccccc4)nc32)[C@H](O)[C@@H]1O | 0 | 
Nc1nc(Cl)nc2c1ncn2[C@@H]1O[C@H](CO)[C@@H](O)[C@H]1O | -0.889 | 
O=C(COc1ccc(Nc2nc(OCCc3c[nH]c4cc(Br)ccc34)nc3c2ncn3[C@@H]2O[C@H](CO)[C@@H](O)[C@H]2O)cc1)N1CCCC1 | -0.838 | EC50 (Adenosine receptor A2b): 965 nM; Ki (Adenosine receptor A1): 420 nM; Activity (Adenosine receptor A2a [4]): 46%
CCNC[C@H]1O[C@@H](n2cnc3c(NC(=N)N)ncnc32)[C@H](O)[C@@H]1O | 0.41 | 
CNc1nc(C#C[C@H](O)c2ccccc2)nc2c1ncn2[C@@H]1O[C@H](CO)[C@@H](O)[C@H]1O | -1.62 | 
CCNC(=O)[C@H]1O[C@@H](n2cnc3c(Nc4ccc(OCC(=O)NC5CCCCC5)cc4)nc(Cl)nc32)[C@H](O)[C@@H]1O | -0.29 | 
CC(C)Nc1nc(C#C[C@@H](O)c2ccccc2)nc2c1ncn2[C@@H]1O[C@H](CO)[C@@H](O)[C@H]1O | 0.398 | 
Nc1nc(OCCc2cccc3ccccc23)nc2c1ncn2[C@@H]1O[C@H](CO)[C@@H](O)[C@H]1O | -1.01 | 
